pEC50, pIC50: −log10 of the molar value.
Tests used:
[1] = tested on: Human immunodeficiency virus 1; assay: Antiviral activity against HIV1 IIIB infected in human H9 cells after 6 days by p24 antigen capture assay; conditions: Human immunodeficiency virus 1, H9, 144 h
[2] = Therapeutic index, ratio of IC50 for human H9 cells to EC50 for HIV1 3B; type: cell-based; conditions: read-out: TI
In short: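 Mock-infected H9 cells were run in parallel under the same conditions, and toxicity was measured by XTT. IC50 is the concentration toxic to 50% of the cells. TI = IC50/EC50, where EC50 is 50% suppression of HIV-1 IIIB replication measured by day-6 p24 antigen capture.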

[3] = target: Human immunodeficiency virus type 1 reverse transcriptase (Human immunodeficiency virus 1, UniProt Q72547); assay: Inhibition of HIV1 DH012 reverse transcriptase by roche colorimetric assay
In short: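 HIV-1 DH012 RT activity was measured across a range of test-compound concentrations using a colorimetric RT kit run per the manufacturer's protocol; IC50 taken as the inhibitory concentration.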

[4] = tested on: Human immunodeficiency virus 1; assay: Antiviral activity against HIV1 3B infected in human H9 cells assessed as inhibition of viral replication at up to 100 ug/mL after 6 hrs by p24 antigen based assay; type: functional, organism-based; conditions: in the assay text read “after 6 days” for “after 6 hrs”
In short: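 H9 human T cells (3 × 10^5 cells/mL) infected with HIV-1 IIIB at 125 TCID50. Compounds dissolved in DMSO and screened at final 100, 20, 4 and 0.8 μg/mL, with further dilutions for actives. Medium was replaced on days 1 and 4 post-infection. On day 6 the supernatant p24 antigen was measured by capture assay. EC50 is the concentration suppressing replication by 50%.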

Structure (SMILES): Cc1cc(=O)oc2c3c(ccc12)S[C@@H](C)[C@@H](OC(=O)[C@]12CC[C@](C)(C(=O)O1)C2(C)C)[C@H]3OC(=O)[C@]12CC[C@](C)(C(=O)O1)C2(C)C
- pEC50 [1]: > 7.41
- selectivity ratio [2]: > 1000

Structure (SMILES): Cc1cc(=O)oc2c3c(ccc12)S[C@H](C)[C@H](OC(=O)[C@]12CC[C@](C)(C(=O)O1)C2(C)C)[C@@H]3OC(=O)[C@]12CC[C@](C)(C(=O)O1)C2(C)C
- pEC50 [1]: 5.90
- selectivity ratio [2]: 31.1

Structure (SMILES): Cc1cc(=O)oc2c3c(ccc12)O[C@@H](C)[C@H](OC(=O)[C@]12CC[C@](C)(C(=O)O1)C2(C)C)[C@@H]3OC(=O)[C@]12CC[C@](C)(C(=O)O1)C2(C)C
- pEC50 [1]: > 7.40
- pIC50 [3]: 5.17
- selectivity ratio [2]: > 706

Structure (SMILES): Cc1cn([C@H]2C[C@H](N=[N+]=[N-])[C@@H](CO)O2)c(=O)[nH]c1=O [ZIDOVUDINE]
- pEC50 [1]: 8.00

Structure (SMILES): Cc1cc(=O)oc2c3c(ccc12)[S+]([O-])[C@@H](C)C(OC(=O)C12CCC(C)(C(=O)O1)C2(C)C)C3OC(=O)C12CCC(C)(C(=O)O1)C2(C)C (some centres undefined)
- EC50 [4]: Not Active

Structure (SMILES): Cc1cc(=O)oc2c3c(ccc12)S[C@H](C)[C@@H](OC(=O)[C@]12CC[C@](C)(C(=O)O1)C2(C)C)[C@H]3OC(=O)[C@]12CC[C@](C)(C(=O)O1)C2(C)C
- EC50 [4]: Not Active

Structure (SMILES): Cc1cc(=O)oc2c3c(ccc12)OC[C@H](OC(=O)[C@]12CC[C@](C)(C(=O)O1)C2(C)C)[C@@H]3OC(=O)[C@]12CC[C@](C)(C(=O)O1)C2(C)C
- pEC50 [1]: 4.79
- selectivity ratio [2]: 2.54

Structure (SMILES): Cc1cc(=O)oc2c3c(ccc12)[S+]([O-])[C@H](C)[C@H](OC(=O)[C@]12CC[C@](C)(C(=O)O1)C2(C)C)[C@@H]3OC(=O)[C@]12CC[C@](C)(C(=O)O1)C2(C)C (some centres undefined)
- pEC50 [1]: 4.61
- selectivity ratio [2]: 1.57

Structure (SMILES): Cc1cc(=O)oc2c3c(ccc12)SC[C@H](OC(=O)[C@]12CC[C@](C)(C(=O)O1)C2(C)C)[C@@H]3OC(=O)[C@]12CC[C@](C)(C(=O)O1)C2(C)C
- pEC50 [1]: 6.00
- selectivity ratio [2]: 40.6

Structure (SMILES): Cc1cc(=O)oc2c3c(ccc12)S(=O)(=O)[C@@H](C)C(OC(=O)C12CCC(C)(C(=O)O1)C2(C)C)C3OC(=O)C12CCC(C)(C(=O)O1)C2(C)C (some centres undefined)
- pEC50 [1]: 5.47
- selectivity ratio [2]: 11.1

Structure (SMILES): Cc1cc(=O)oc2c3c(ccc12)O[C@H](C)[C@H](OC(=O)[C@]12CC[C@](C)(C(=O)O1)C2(C)C)[C@@H]3OC(=O)[C@]12CC[C@](C)(C(=O)O1)C2(C)C
- EC50 [4]: Not Active

Structure (SMILES): Cc1cc(=O)oc2c3c(ccc12)OC(C)(C)[C@H](OC(=O)[C@]12CC[C@](C)(C(=O)O1)C2(C)C)[C@@H]3OC(=O)[C@]12CC[C@](C)(C(=O)O1)C2(C)C
- pEC50 [1]: 6.90
- pIC50 [3]: 4.98
- selectivity ratio [2]: 301

Structure (SMILES): Cc1cc(=O)oc2c3c(ccc12)O[C@H](C)[C@@H](OC(=O)[C@]12CC[C@](C)(C(=O)O1)C2(C)C)[C@H]3OC(=O)[C@]12CC[C@](C)(C(=O)O1)C2(C)C
- pEC50 [1]: 5.65
- selectivity ratio [2]: 17.8
